The nature of data set [1]: Cytotoxicity against human RPTEC after 24 hrs by LDH assay. The data set is classed as cell-based. To be noted: RPTEC cells, read-out: TC50. An outline of the steps: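 Primary human renal proximal tubule epithelial cells in REGM (EGF, hydrocortisone, epinephrine, insulin, T3, transferrin, gentamycin/amphotericin-B, FBS). After 72 h of growth at 37 °C, 5% CO2, cells were exposed for 24 h to aqueous compound at 100, 67, 44, 30, 20 and 13 μM. LDH release into the supernatant was measured by kit and TC50 (μM) derived, with PMB and PMBN as controls.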

The subject of data set [2] is Escherichia coli. Description: Antibacterial activity against polymyxin-sensitive Escherichia coli isolate 1 assessed as growth inhibition by broth microdilution method. The class given is functional.
Data set [3] deals with Acinetobacter baumannii. Description: Bactericidal activity against polymyxin-resistant Acinetobacter baumannii clinical isolate 1649. The class given is functional.
Data set [4] concerns Pseudomonas aeruginosa. Description: Antibacterial activity against polymyxin-sensitive Pseudomonas aeruginosa 1401 assessed as growth inhibition by broth microdilution method. The data set is classed as functional. An outline of the steps:
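CLSI broth microdilution MIC against P. aeruginosa 1401 (PA01) and 1402 (UC12120), the two strains used in the mouse thigh model.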
(In general: In broth dilution the organism is exposed to a series of concentrations in liquid medium.)

Data set [5] concerns Pseudomonas aeruginosa. Description: Bactericidal activity against polymyxin-resistant Pseudomonas aeruginosa clinical isolate 1646. The data set is classed as functional. An outline of the steps:
(§1)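 Test strain PA-1646 is a P. aeruginosa isolate with a mutated PmrAB two-component system. The system is constitutively active, so the modified lipid A moiety is constantly expressed on the cell surface, giving a polymyxin-resistant phenotype.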

Data set [6] relates to Klebsiella pneumoniae. Description: Antibacterial activity against polymyxin-sensitive ESBL-positive Klebsiella pneumoniae clinical isolate 3700 assessed as growth inhibition by broth microdilution method. The data set is classed as functional.
Data set [7] deals with Acinetobacter baumannii. Description: Antibacterial activity against polymyxin-sensitive Acinetobacter baumannii clinical isolate 3167 assessed as growth inhibition by broth microdilution method. The data set is classed as functional.
The subject of data set [8] is Pseudomonas aeruginosa. Description: Antibacterial activity against polymyxin-resistant Pseudomonas aeruginosa clinical isolate 1646 assessed as growth inhibition by broth microdilution method. The data set is classed as functional. In outline:
as §1

Data set [9] concerns Acinetobacter baumannii. Description: Antibacterial activity against polymyxin-resistant Acinetobacter baumannii clinical isolate 1649 assessed as growth inhibition by broth microdilution method. The class given is functional.

This passage reports CC50, MIC and MBC results from ChEMBL document CHEMBL2396592, “Discovery of Dap-3 polymyxin analogues for the treatment of multidrug-resistant Gram-negative nosocomial infections” (J Med Chem, 2013).

As a reminder, the MIC is the lowest concentration that inhibits growth of the organism. What is called MBC is the lowest tested concentration that kills the bacteria rather than only halting them.

≈ marks a conversion by molar mass, not a printed value. Where a SMILES comes first, the peptide text is derived from it. Bridges are numbered along the chain shown (N, C = ends). [ ]: non-standard residue; d: D form. The star is where a group is joined. X7 = N#Cc1ccc(-c2cc(C(=O)*)ccc2Cl)cc1; X4 = O=C(c1ccnc(-c2ccc(Cl)cc2)c1)*; X5 = O=C(c1ccc(Cl)c(-c2ccccn2)c1)*; 2Naphthoyl = O=C(c1ccc2ccccc2c1)*; X2 = COc1ccc(C(=O)*)cc1-c1ccccc1; X1 = O=C(c1cnnc(-c2ccccc2)c1)*; X3 = O=C(c1cncc(-c2ccccc2)c1)*; X6 = CC[C@H](C)CCCCC(=O)*; Dab = NCC[C@H](N)C(=O)O; Dap = NC[C@H](N)C(=O)O

For `CC(C)C[C@@H]1NC(=O)[C@@H](Cc2ccccc2)NC(=O)[C@H](CCN)NC(=O)[C@@H](NC(=O)[C@H](CN)NC(=O)[C@@H](NC(=O)[C@H](CCN)NC(=O)c2ccc3ccccc3c2)[C@@H](C)O)CCNC(=O)[C@H]([C@@H](C)O)NC(=O)[C@H](CCN)NC(=O)[C@H](CCN)NC1=O` (2Naphthoyl-[Dab]T[Dap][Dab][Dab][dF]L[Dab][Dab]T; lactam 4-C), in [1], the CC50 at 24 h amounted to 51 µM. Besides, the MIC in data set [2] was 0.125 µg/mL; in data set [4], 0.5 µg/mL; in data set [6] it was 0.125 µg/mL; in [7], 0.25 µg/mL; in [8], 4 µg/mL; in data set [9] it was 2 µg/mL. Besides, the MBC in data set [3] is 2 µg/mL (≈ 1.66 µM); in data set [5], 16 µg/mL (≈ 13.3 µM).

In the case of `CC(C)C[C@@H]1NC(=O)[C@@H](Cc2ccccc2)NC(=O)[C@H](CCN)NC(=O)[C@@H](NC(=O)[C@H](CN)NC(=O)[C@@H](NC(=O)[C@H](CCN)NC(=O)c2cnnc(-c3ccccc3)c2)[C@@H](C)O)CCNC(=O)[C@H]([C@@H](C)O)NC(=O)[C@H](CCN)NC(=O)[C@H](CCN)NC1=O` (X1-[Dab]T[Dap][Dab][Dab][dF]L[Dab][Dab]T; lactam 4-C), the CC50 at 24 h in data set [1] was found to be 84 µM. Also, the MIC in data set [2] was 0.125 µg/mL; in data set [4] it was 0.25 µg/mL; in data set [6], 0.125 µg/mL; in data set [7], 0.25 µg/mL; in [8], 2 µg/mL; in [9], 2 µg/mL. Moreover, the values for the MBC in data set [3] and in [5] were 4 µg/mL (≈ 3.25 µM) and 8 µg/mL (≈ 6.5 µM), respectively.

For `COc1ccc(C(=O)N[C@@H](CCN)C(=O)N[C@H](C(=O)N[C@@H](CN)C(=O)N[C@H]2CCNC(=O)[C@H]([C@@H](C)O)NC(=O)[C@H](CCN)NC(=O)[C@H](CCN)NC(=O)[C@H](CC(C)C)NC(=O)[C@@H](Cc3ccccc3)NC(=O)[C@H](CCN)NC2=O)[C@@H](C)O)cc1-c1ccccc1` (X2-[Dab]T[Dap][Dab][Dab][dF]L[Dab][Dab]T; lactam 4-C), in data set [1], the CC50 at 24 h was 27 µM. The MIC was determined as 0.25 µg/mL in [2]; 0.5 µg/mL in data set [4]; 0.25 µg/mL in [6]; 0.5 µg/mL in data set [7]; 1 µg/mL in data set [8]; 2 µg/mL in [9]. Moreover, the MBC in data set [3] and in data set [5] was 2 µg/mL (≈ 1.59 µM) throughout.

Take `CC(C)C[C@@H]1NC(=O)[C@@H](Cc2ccccc2)NC(=O)[C@H](CCN)NC(=O)[C@@H](NC(=O)[C@H](CN)NC(=O)[C@@H](NC(=O)[C@H](CCN)NC(=O)c2cncc(-c3ccccc3)c2)[C@@H](C)O)CCNC(=O)[C@H]([C@@H](C)O)NC(=O)[C@H](CCN)NC(=O)[C@H](CCN)NC1=O` (X3-[Dab]T[Dap][Dab][Dab][dF]L[Dab][Dab]T; lactam 4-C): the CC50 at 24 h in data set [1] turned out to be 56 µM. Besides, the MIC in data set [2] is 0.125 µg/mL; in data set [4] it was 0.5 µg/mL; in data set [6] it was 0.25 µg/mL; in [7], 0.25 µg/mL; in data set [8], 2 µg/mL; in data set [9], 4 µg/mL. The MBC in data set [3] and in data set [5] was 4 µg/mL (≈ 3.25 µM) each time.

`CC(C)C[C@@H]1NC(=O)[C@@H](Cc2ccccc2)NC(=O)[C@H](CCN)NC(=O)[C@@H](NC(=O)[C@H](CN)NC(=O)[C@@H](NC(=O)[C@H](CCN)NC(=O)c2ccnc(-c3ccc(Cl)cc3)c2)[C@@H](C)O)CCNC(=O)[C@H]([C@@H](C)O)NC(=O)[C@H](CCN)NC(=O)[C@H](CCN)NC1=O` (X4-[Dab]T[Dap][Dab][Dab][dF]L[Dab][Dab]T; lactam 4-C): the CC50 at 24 h in data set [1] came out at 30 µM. Besides, the minimum inhibitory concentration (MIC) in data set [2] was 0.25 µg/mL; in data set [4], 0.5 µg/mL; in data set [6] it was 0.25 µg/mL; in data set [7], 0.25 µg/mL; in [8], 1 µg/mL; in data set [9], 1 µg/mL. The MBC in [3] and in data set [5] was 1 µg/mL (≈ 0.791 µM) in each case.

With `CC(C)C[C@@H]1NC(=O)[C@@H](Cc2ccccc2)NC(=O)[C@H](CCN)NC(=O)[C@@H](NC(=O)[C@H](CN)NC(=O)[C@@H](NC(=O)[C@H](CCN)NC(=O)c2ccc(Cl)c(-c3ccccn3)c2)[C@@H](C)O)CCNC(=O)[C@H]([C@@H](C)O)NC(=O)[C@H](CCN)NC(=O)[C@H](CCN)NC1=O` (X5-[Dab]T[Dap][Dab][Dab][dF]L[Dab][Dab]T; lactam 4-C), the CC50 at 24 h in data set [1] stood at 72 µM. The MIC in [2] amounted to 0.25 µg/mL; in [4], 1 µg/mL; in data set [6], 0.25 µg/mL; in data set [7], 0.25 µg/mL; in [8], 4 µg/mL; in [9] it was 4 µg/mL. In addition, the minimal bactericidal concentration (MBC) in data set [3] came to 4 µg/mL (≈ 3.16 µM); in data set [5] it was 16 µg/mL (≈ 12.6 µM).

Turning to `CC[C@H](C)CCCCC(=O)N[C@@H](CCN)C(=O)N[C@H](C(=O)N[C@@H](CCN)C(=O)N[C@H]1CCNC(=O)[C@H]([C@@H](C)O)NC(=O)[C@H](CCN)NC(=O)[C@H](CCN)NC(=O)[C@H](CC(C)C)NC(=O)[C@@H](Cc2ccccc2)NC(=O)[C@H](CCN)NC1=O)[C@@H](C)O` (X6-[Dab]T[Dab][Dab][Dab][dF]L[Dab][Dab]T; lactam 4-C), the CC50 at 24 h in data set [1] was 27 µM. Besides, the minimal inhibitory concentration (MIC) in data set [2] was 0.125 µg/mL; in [4], 0.5 µg/mL; in data set [6], 0.5 µg/mL; in data set [7] it was 0.25 µg/mL; in data set [8], 4 µg/mL; in data set [9], 4 µg/mL. In addition, the minimal bactericidal concentration (MBC) is 4 µg/mL (≈ 3.32 µM) in data set [3] and 16 µg/mL (≈ 13.3 µM) in [5].

Regarding `CC[C@H](C)CCCCC(=O)N[C@@H](CCN)C(=O)N[C@H](C(=O)N[C@@H](CN)C(=O)N[C@H]1CCNC(=O)[C@H]([C@@H](C)O)NC(=O)[C@H](CCN)NC(=O)[C@H](CCN)NC(=O)[C@H](CC(C)C)NC(=O)[C@@H](Cc2ccccc2)NC(=O)[C@H](CCN)NC1=O)[C@@H](C)O` (X6-[Dab]T[Dap][Dab][Dab][dF]L[Dab][Dab]T; lactam 4-C), in data set [1], the CC50 at 24 h was 72 µM. The MIC came out at 0.125 µg/mL in data set [2]; 0.5 µg/mL in [4]; 0.125 µg/mL in [6]; 0.125 µg/mL in data set [7]; 1 µg/mL in data set [8]; 4 µg/mL in [9]. Also, the MBC came out at 4 µg/mL (≈ 3.36 µM) in data set [3] and 2 µg/mL (≈ 1.68 µM) in data set [5].

In the case of `CC(C)C[C@@H]1NC(=O)[C@@H](Cc2ccccc2)NC(=O)[C@H](CCN)NC(=O)[C@@H](NC(=O)[C@H](CN)NC(=O)[C@@H](NC(=O)[C@H](CCN)NC(=O)c2ccc(Cl)c(-c3ccc(C#N)cc3)c2)[C@@H](C)O)CCNC(=O)[C@H]([C@@H](C)O)NC(=O)[C@H](CCN)NC(=O)[C@H](CCN)NC1=O` (X7-[Dab]T[Dap][Dab][Dab][dF]L[Dab][Dab]T; lactam 4-C), the CC50 at 24 h in [1] turned out to be 20 µM. Besides, the MIC turned out to be 0.5 µg/mL in data set [2]; 1 µg/mL in [4]; 0.5 µg/mL in [6]; 0.5 µg/mL in [7]; 1 µg/mL in data set [8]; 4 µg/mL in data set [9]. Also, the MBC in data set [3] and in [5] was 4 µg/mL (≈ 3.1 µM) throughout.
